These results are taken from ChEMBL document CHEMBL1125014, “Synthesis and structure-activity relationships of new 9-N-alkyl derivatives of 9(S)-erythromycylamine” (1990).

SMILES strings stand for the structures. In brackets after ≈: the same amount, converted by molar mass.

As a reminder, the MIC is the least concentration at which growth counts as inhibited. Read a high MIC as a need for much substance.

The subject of test [1] is Rattus norvegicus. As to the kind of experiment: Plasma concentration in rats was determined by subcutaneous administration, 20 mg/kg at 8 h. Format: functional, organism-based. Set-up: dose 20 mg/kg. The gist of the method:
(§1)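 Peripheral plasma antibiotic levels in rats given 20 mg/kg orally or subcutaneously. Plasma was sampled at timed points after dosing. Levels were measured by microbiological agar assay with Micrococcus luteus seeded in Antibiotic Media 1, reading zone sizes, and were calculated from a standard curve for the appropriate compound. Each value is the average of three rats per time point, in μg/mL.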

The subject of another test is Enterococcus faecalis. Nature of the test: MIC value was measured against streptococcus faecalis. Format: functional.
Test [2] has as its system Rattus norvegicus. As to the kind of experiment: Plasma concentration in rats was determined by oral administration, 20 mg/kg at 8 hr. Format: functional, organism-based. Set-up: dose 20 mg/kg. The gist of the method: as §1
Test [3] is filed under the species Rattus norvegicus. As to the kind of experiment: Fluid concentration in serum was determined in rats at 6 hr. Format: functional. The essentials:
(§2)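 Rats dosed by gavage at 20 mg/kg; lung, liver, kidney, urine and serum sampled at 0.5, 1, 2, 4 and 6 h after dosing. Antibiotic measured by microbiological assay with Micrococcus luteus seeded in Antibiotic Medium 1. Zone sizes were read against the standard curve for the same compound. Each value is the average of three rats per time point.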

For test [4], the species on record is Rattus norvegicus. As to the kind of experiment: Fluid concentration in kidney tissue was determined in rats at 1 hr. Format: functional. The gist of the method: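 Rats were gavaged at 20 mg/kg and tissues sampled 0.5–6 h after dosing. Drug was assayed microbiologically with Micrococcus luteus seeded in Antibiotic Media 1. Zone sizes were read against each compound's own standard curve. Values are the mean of three rats per time point, in μg/g.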

The species named for test [5] is Rattus norvegicus.
The species entered for test [6] is Rattus norvegicus. As to the kind of experiment: Fluid concentration in serum was determined in rats at 4 hr. Format: functional. The gist of the method:
as §2

Take `CCCN[C@@H]1[C@H](C)[C@@H](O)[C@](C)(O)[C@@H](CC)OC(=O)[C@H](C)[C@@H](OC2CC(C)(OC)C(O)C(C)O2)[C@H](C)[C@@H](OC2OC(C)CC(N(C)C)C2O)[C@](C)(O)C[C@H]1C` (stereo partly drawn): the Plasma concentration with Rattus norvegicus [1] was 0.24 µg/mL. In the test on Enterococcus faecalis, this compound yielded an MIC of 0.12 µg/mL (≈ 0.154 µM).
With `CC[C@H]1OC(=O)[C@H](C)[C@@H](O[C@H]2C[C@@](C)(OC)[C@@H](O)[C@H](C)O2)[C@H](C)[C@@H](O[C@@H]2O[C@H](C)C[C@H](N(C)C)[C@H]2O)[C@](C)(O)C[C@@H](C)C(=O)[C@H](C)[C@@H](O)[C@]1(C)O` [ERYTHROMYCIN], the Plasma concentration amounted to 0.01 µg/mL with Rattus norvegicus [2], 0.7 µg/mL in the test listed under Rattus norvegicus [5] and 0.01 µg/mL in the test listed under Mus musculus. Further, the Activity in the test listed under Rattus norvegicus [3] was 0 µg/mL; in the test listed under Rattus norvegicus [4], 0.15 µg/mL; in the test filed under Rattus norvegicus [6], 0 µg/mL.
